ChEMBL document CHEMBL2424608, “Discovery of novel N-substituted carbazoles as neuroprotective agents with potent anti-oxidative activity” (Eur J Med Chem, 2013)
Activity calls are given as the source filed them. The calls are words filed in the database; no cut-off is given here.

Columns and labels:
[1] = system: HT-22; experiment: Neuroprotective activity against mouse HT22 cells assessed as inhibition of HCA-induced cell injury pretreated at 30 uM for 30 mins measured after 24 hrs by MTT assay; type: functional
In short: (§1)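 HT22 mouse hippocampal cells in DMEM/10% FBS at 37 °C, 5% CO2, seeded at 4000 cells/well. Compound (30 mM DMSO stock, diluted in medium) added 30 min before glutamate (2 mM) or HCA (500 µM), then 24 h exposure. Controls get vehicle. Viability by MTT (500 µg/mL, 1 h, 37 °C), DMSO solubilisation, A570 relative to control = 100%. n = 6.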

[2] = system: HT-22; experiment: Neuroprotective activity against mouse HT22 cells assessed as inhibition of HCA-induced cell injury pretreated at 3 uM for 30 mins measured after 24 hrs by MTT assay; type: functional; in short: as §1
[3] = system: HT-22; experiment: Neuroprotective activity against mouse HT22 cells assessed as inhibition of HCA-induced cell injury pretreated at 10 uM for 30 mins measured after 24 hrs by MTT assay; type: functional; in short: as §1
[4] = system: HT-22; experiment: Neuroprotective activity against mouse HT22 cells assessed as inhibition of glutamate-induced cell injury pretreated at 30 uM for 30 mins measured after 24 hrs by MTT assay; type: functional; in short: as §1
[5] = system: HT-22; experiment: Neuroprotective activity against mouse HT22 cells assessed as inhibition of glutamate-induced cell injury pretreated at 10 uM for 30 mins measured after 24 hrs by MTT assay; type: functional; in short: as §1
[6] = system: HT-22; experiment: Neuroprotective activity against mouse HT22 cells assessed as inhibition of glutamate-induced cell injury pretreated at 3 uM for 30 mins measured after 24 hrs by MTT assay; type: functional; in short: as §1
[7] = system: HT-22; experiment: Neuroprotective activity against mouse HT22 cells assessed as inhibition of glutamate-induced cell shrinkage and debris pretreated at 3 uM for 30 mins measured after 24 hrs by phase-contrast microscopy; type: functional, cell-based
In short: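 HT22 cells get compound 30 min before glutamate (2 mM). Morphology is viewed by inverted phase-contrast microscopy.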

[8] = system: HT-22; experiment: Neuroprotective activity against mouse HT22 cells assessed as inhibition of glutamate-induced ROS production pretreated for 30 mins measured after 10 hrs by DHE-based fluorescence assay; type: functional, cell-based
In short: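 HT22 cells get compound for 30 min, then glutamate (2 mM). After exposure, cells are washed with PBS pH 7.4 and loaded with DHE at 10 µM in serum-free DMEM for 30 min. Fluorescence microscopy plus plate-reader intensity at ex 485/em 595 nm.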

[9] = system: HT-22; experiment: Neuroprotective activity against mouse HT22 cells assessed as inhibition of glutamate-induced cell injury pretreated for 30 mins measured after 24 hrs by MTT assay; type: functional, cell-based; in short: as §1
[10] = system: HT-22; experiment: Cytotoxicity against mouse HT22 cells at 30 uM by LDH assay; type: cell-based; details: ht-22, 30 µM
In short: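 HT22 cells given compound alone at 30 µM; cytotoxicity read by LDH release assay.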

[11] = system: HT-22; experiment: Neuroprotective activity against mouse HT22 cells assessed as inhibition of glutamate-induced GSH depletion pretreated at 10 to 30 uM for 30 mins measured after 10 hrs by glutathione assay kit

Structure (SMILES): CN(C)c1ccc(-n2c3ccccc3c3ccccc32)cc1
- inhibition at 30 µM [1]: 81%
- inhibition at 3 µM [2]: 0%
- inhibition at 10 µM [3]: 30%
- inhibition at 30 µM [4]: 77%
- inhibition at 10 µM [5]: 40%
- inhibition at 3 µM [6]: 20%

Structure (SMILES): Cc1ccc(-n2c3ccccc3c3ccc(-c4ccccc4)cc32)cc1
- inhibition [7]: Active
- inhibition [8]: Dose-dependent effect
- inhibition [9]: Dose-dependent effect
- inhibition at 30 µM [1]: 44%
- Activity [10]: Non-toxic
- inhibition at 3 µM [2]: 64%
- inhibition at 10 µM [3]: 77%
- inhibition at 30 µM [4]: 50%
- inhibition at 10 µM [5]: 69%
- inhibition at 3 µM [6]: 63%
- inhibition [11]: inactive

Structure (SMILES): c1ccc2c(c1)sc1ccccc12
- inhibition [1]: inactive
- inhibition [4]: inactive

Structure (SMILES): COc1ccc2c(c1)c1ccccc1n2S(=O)(=O)c1ccc(C)cc1
- inhibition at 30 µM [1]: 0%
- inhibition at 3 µM [2]: 0%
- inhibition at 10 µM [3]: 0%
- inhibition at 30 µM [4]: 5.2%
- inhibition at 10 µM [5]: 3%
- inhibition at 3 µM [6]: 0%

Structure (SMILES): CCCCn1c2ccccc2c2ccccc21
- inhibition at 30 µM [1]: 0%
- inhibition at 3 µM [2]: 0%
- inhibition at 10 µM [3]: 0%
- inhibition at 30 µM [4]: 0%
- inhibition at 10 µM [5]: 0%
- inhibition at 3 µM [6]: 0%

Structure (SMILES): Fc1cccc(-n2c3ccccc3c3ccccc32)c1
- inhibition at 30 µM [1]: 0%
- inhibition at 3 µM [2]: 0%
- inhibition at 10 µM [3]: 0%
- inhibition at 30 µM [4]: 0%
- inhibition at 10 µM [5]: 0%
- inhibition at 3 µM [6]: 0%

Structure (SMILES): Brc1ccc(-n2c3ccccc3c3ccccc32)cc1
- inhibition at 30 µM [1]: 0%
- inhibition at 3 µM [2]: 0%
- inhibition at 10 µM [3]: 0%
- inhibition at 30 µM [4]: 0%
- inhibition at 10 µM [5]: 0%
- inhibition at 3 µM [6]: 0%

Structure (SMILES): Cc1ccc(S(=O)(=O)n2c3ccccc3c3ccc(C#N)cc32)cc1
- inhibition at 30 µM [1]: 0%
- inhibition at 3 µM [2]: 0%
- inhibition at 10 µM [3]: 0%
- inhibition at 30 µM [4]: 7%
- inhibition at 10 µM [5]: 2%
- inhibition at 3 µM [6]: 3%

Structure (SMILES): c1ccc2c(c1)oc1ccccc12
- inhibition [1]: inactive
- inhibition [4]: inactive

Structure (SMILES): CCc1ccc(S(=O)(=O)n2c3ccccc3c3ccccc32)cc1
- inhibition at 30 µM [1]: 30%
- inhibition at 3 µM [2]: 0%
- inhibition at 10 µM [3]: 6%
- inhibition at 30 µM [4]: 28%
- inhibition at 10 µM [5]: 3%
- inhibition at 3 µM [6]: 0%

Structure (SMILES): Fc1ccc(-n2c3ccccc3c3ccccc32)cc1
- inhibition at 30 µM [1]: 0%
- inhibition at 3 µM [2]: 0%
- inhibition at 10 µM [3]: 0%
- inhibition at 30 µM [4]: 0%
- inhibition at 10 µM [5]: 0%
- inhibition at 3 µM [6]: 0%

Structure (SMILES): c1ccc(-n2c3ccccc3c3ccccc32)cc1
- inhibition at 30 µM [1]: 5%
- inhibition at 3 µM [2]: 0%
- inhibition at 10 µM [3]: 0%
- inhibition at 30 µM [4]: 6%
- inhibition at 10 µM [5]: 7%
- inhibition at 3 µM [6]: 0%

Structure (SMILES): Cc1ccc(-n2c3ccccc3c3ccccc32)nc1
- inhibition at 30 µM [1]: 12%
- inhibition at 3 µM [2]: 0%
- inhibition at 10 µM [3]: 5%
- inhibition at 30 µM [4]: 5%
- inhibition at 10 µM [5]: 0%
- inhibition at 3 µM [6]: 0%
